The subject of assay [1] is Mycobacterium tuberculosis variant bovis. As to the kind of experiment: Inhibition of mycolic acid synthesis in Mycobacterium bovis BCG str. Pasteur 1173P2 overexpressing ethA gene. It is filed as functional. The method in brief:
(§1)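 Mid-log cultures in Sauton medium exposed to graded drug concentrations (μg/ml) for 16 h at 37°C, then pulsed with 1 μCi/ml [2-14C]acetate for 8 h at 37°C. Cells PBS-washed, hydrolysed with 15% tetrabutylammonium hydroxide at 100°C overnight, methylated with CH3I in CH2Cl2; fatty and mycolic acid methyl esters resolved by TLC and autoradiographed.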

Assay [2] has the same test system. The assay can be described thus: Inhibition of oleic acid synthesis in Mycobacterium bovis BCG str. Pasteur 1173P2 overexpressing ethA gene. It is filed as functional. The gist of the method:
as §1

Active and inactive are the calls of the source. The rule behind the calls is not given here.

As for `CC(C)CCSc1ccc(NC(=S)Nc2ccc(SCCC(C)C)cc2)cc1`, the outcome in assay [1] and in assay [2] was Active.

These data come from ChEMBL document CHEMBL1142097, “EthA, a common activator of thiocarbamide-containing drugs acting on different mycobacterial targets” (Antimicrob Agents Chemother, 2007).
